Laboratory results: ChEMBL document CHEMBL4330169, “Bioactive Diterpenoids from the Stems of Euphorbia royleana” (J Nat Prod, 2019)

The compounds below were run on BV-2 (assay: Anti-inflammatory activity in mouse BV2 cells assessed as reduction in LPS-induced nitric oxide production by Griess assay).
Format: functional, cell-based
Method in brief: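 NO release from LPS-stimulated BV-2 cells was measured by the Griess reaction, and IC50 values were derived. SMT (2-methyl-2-thiopseudourea, sulfate) served as the positive control. Data come from three experiments. The procedure otherwise follows a previously published method.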

SMILES	IC50 [µM]
C=C[C@@]1(C)C=C2CC[C@@H]3[C@@](C)(O)[C@H](O)CC[C@@]3(C)[C@@H]2C[C@@H]1O	> 50
C/C=C(/C)C(=O)O[C@@H]1/C(C)=C/[C@@]23O[C@@]2(C[C@H](C)[C@@H]3O)C(=O)[C@H](C)[C@H](OC(C)=O)[C@@H]2[C@H]([C@@H]1OC)C2(C)C	> 50
CC(=O)O[C@@H]1[C@@H]2[C@H]([C@H](OC(=O)c3ccccc3)[C@H](OC(C)=O)/C(C)=C/[C@@]34O[C@@]3(C[C@H](C)[C@@H]4OC(C)=O)C(=O)[C@@H]1C)C2(C)C	> 50
C[C@H]1C(=O)CC[C@]2(C)[C@@H]1CC[C@@]13CC[C@@H](C[C@H]12)[C@](O)(CO)C3	> 50
C/C=C(/C)C(=O)O[C@H]1C(C)=C[C@]23C(=O)[C@@H](C=C(C)[C@@H](O)[C@]12O)[C@H]1[C@@H](C[C@H]3C)[C@@]1(C)COC(=O)/C(C)=C/C	28.6
CC1=C2C=C3CC[C@@H]4[C@@](C)(CO)CC[C@H](O)[C@@]4(C)[C@@H]3C[C@H]2OC1=O	> 50
CC(=O)O[C@H]1C2=C(C[C@H]3OC(=O)C(C)=C13)[C@@]1(C)[C@H](CC2)C(C)(C)CC[C@@H]1O	> 50
CO[C@H]1[C@H]2[C@@H]([C@@H](OC(C)=O)[C@@H](C)C(=O)[C@@]34C[C@H](C)[C@H](OC(C)=O)[C@]3(/C=C(\C)[C@H]1O)O4)C2(C)C	> 50
C=C1C[C@@]23CC[C@@H]4C(C)(C)C(=O)CC[C@@]4(C)[C@@H]2C[C@@H]1[C@@H](O)C3=O	> 50
CC1=C2[C@@H](O)C3=C(C[C@H]2OC1=O)[C@@]1(C)[C@H](CC3)C(C)(C)CC[C@@H]1O	> 50
CC(=O)OC[C@]1(C)C(=O)CC[C@@]2(C)[C@@H]3C[C@@H]4CC[C@@]3(CC[C@@H]21)C[C@@]4(O)CO	> 50

More lines, now with the values ahead:

IC50 [µM]	SMILES
> 50	C=C1C[C@@]23CC[C@@H]4C(C)(C)[C@@H](O)CC[C@@]4(C)[C@@H]2C[C@@H]1[C@@H](O)C3=O
> 50	C=C1C[C@@]23CC[C@@H]4C(C)(C)[C@H](O)CC[C@@]4(C)[C@@H]2C[C@@H]1[C@@H](O)C3=O
> 50	C=C[C@]1(C)C=C2CC[C@H]3[C@](C)(C=O)[C@@H](O)CC[C@]3(C)[C@H]2CC1 [SANDARACOPIMARADIENOLAL]
19.3	C/C=C(\C)C(=O)OC[C@]1(C)C(=O)CC[C@@]2(C)[C@@H]3CC[C@@H]4C[C@@]3(CC[C@@H]21)C[C@@]4(O)CO
3.7	CSC(=N)N
14.5	C/C=C(/C)C(=O)O[C@H]1C(C)=C[C@]23C(=O)[C@@H](C=C(C)[C@@H](O)[C@]12O)[C@H]1[C@@H](C[C@H]3C)[C@@]1(C)COC(=O)c1ccccc1
12	CC(=O)O[C@H]1CCC(C)(C)[C@H]2CCC3=CC4=C(C)C(=O)O[C@@H]4C[C@H]3[C@]12C
32.3	C=C[C@@]1(C)C=C2CC[C@@H]3[C@@](C)(C=O)[C@H](O)CC[C@@]3(C)[C@@H]2C[C@@H]1O
38.4	CC1=C2C=C3CC[C@@H]4C(C)(C)CC[C@H](O)[C@@]4(C)[C@@H]3C[C@@H]2OC1=O
32.6	CCC(C)C(=O)OC[C@]1(C)C(=O)CC[C@@]2(C)[C@@H]3CC[C@@H]4C[C@@]3(CC[C@@H]21)C[C@@]4(O)CO (stereo partly specified)
